{"source": "ChEMBL document CHEMBL4330143", "about": "“Maximizing ER-α Degradation Maximizes Activity in a Tamoxifen-Resistant Breast Cancer Model: Identification of GDC-0927” (ACS Med Chem Lett, 2019)", "key": {"[1]": {"assay": "AUC (0 to 24 hrs) in nude mouse xenografted with tamoxifen-resistant human MCF7 cells at 100 mg/kg, po daily for 28 days measured on day 28 post last dose", "assay_type": "ADME, organism-based", "set-up": "time < 24 hr, dose 100 mg/kg, route oral", "settings": "in vivo", "in_short": "(§1)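 Tamoxifen-resistant MCF-7 xenograft mice carrying subcutaneous 0.72 mg estradiol pellets. Plasma pharmacokinetics sampled on day 28 of the study, at take-down.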"}, "[2]": {"assay": "Unbound Cmax in nude mouse xenografted with tamoxifen-resistant human MCF7 cells at 100 mg/kg, po daily for 28 days measured on day 28 post last dose", "assay_type": "ADME, organism-based", "settings": "in vivo, 672 h", "in_short": "as §1"}, "MCF7": {"test_system": "MCF7", "assay": "Antitumor activity against tamoxifen-resistant human MCF7 cells xenografted in nude mouse at 100 mg/kg, po daily for 28 days", "assay_type": "functional, organism-based", "in_short": "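Tamoxifen-resistant MCF-7 tumours grown subcutaneously in mice, with estradiol supplied from subcutaneous 0.72 mg estradiol pellets.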"}, "[3]": {"assay": "Unbound fraction in mouse plasma", "assay_type": "ADME, cell-free"}, "Rattus norvegicus": {"test_system": "Rattus norvegicus", "assay": "In vivo inverse agonist activity at ERalpha in CD-IGS rat assessed as decrease in uterine weight at 10 mg/kg, po for 3 consecutive days measured at 24 hrs post last dose", "assay_type": "functional, organism-based", "in_short": "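Rat uterine wet weight assay run in agonist mode, with no ethynyl estradiol added. Oral dosing at 10 mg/kg for 3 days. Uterine weights compared with those of vehicle-treated animals.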"}, "[4]": {"assay": "AUC in rat at 10 mg/kg, po daily for 3 days measured on day 3 post last dose", "assay_type": "ADME, organism-based", "settings": "in vivo"}, "[5]": {"molecular_target": "T1, Progesterone receptor (Homo sapiens) (UniProt P06401)", "T1 sequence (whole entry)": "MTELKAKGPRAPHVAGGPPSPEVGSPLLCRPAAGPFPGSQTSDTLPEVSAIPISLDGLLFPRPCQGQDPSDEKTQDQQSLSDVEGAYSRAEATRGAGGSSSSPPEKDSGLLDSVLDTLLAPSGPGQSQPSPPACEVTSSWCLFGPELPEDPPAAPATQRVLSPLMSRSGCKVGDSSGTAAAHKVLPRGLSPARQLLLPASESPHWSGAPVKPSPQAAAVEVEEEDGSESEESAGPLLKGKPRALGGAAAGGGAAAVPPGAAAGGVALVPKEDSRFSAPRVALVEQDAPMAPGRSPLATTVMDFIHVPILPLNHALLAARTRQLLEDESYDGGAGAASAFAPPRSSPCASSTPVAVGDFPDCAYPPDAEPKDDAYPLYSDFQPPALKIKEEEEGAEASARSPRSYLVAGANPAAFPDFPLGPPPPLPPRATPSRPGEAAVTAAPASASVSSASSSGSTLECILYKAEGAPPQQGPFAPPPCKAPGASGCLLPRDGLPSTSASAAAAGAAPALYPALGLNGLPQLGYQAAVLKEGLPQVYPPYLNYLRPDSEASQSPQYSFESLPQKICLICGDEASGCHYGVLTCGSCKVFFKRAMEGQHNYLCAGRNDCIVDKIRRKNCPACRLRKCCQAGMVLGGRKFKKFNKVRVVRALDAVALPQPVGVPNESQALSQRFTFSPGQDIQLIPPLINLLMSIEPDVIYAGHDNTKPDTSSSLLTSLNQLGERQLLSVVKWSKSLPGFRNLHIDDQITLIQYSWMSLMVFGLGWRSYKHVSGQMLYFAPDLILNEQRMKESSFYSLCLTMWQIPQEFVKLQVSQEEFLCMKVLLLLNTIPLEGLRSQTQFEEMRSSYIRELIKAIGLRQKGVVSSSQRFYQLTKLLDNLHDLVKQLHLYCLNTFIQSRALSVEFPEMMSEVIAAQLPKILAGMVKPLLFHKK", "assay": "Agonist activity at PR-B (unknown origin) by transcriptional reporter assay"}, "[6]": {"molecular_target": "T2, Glucocorticoid receptor (Homo sapiens) (UniProt P04150)", "T2 sequence (whole entry)": "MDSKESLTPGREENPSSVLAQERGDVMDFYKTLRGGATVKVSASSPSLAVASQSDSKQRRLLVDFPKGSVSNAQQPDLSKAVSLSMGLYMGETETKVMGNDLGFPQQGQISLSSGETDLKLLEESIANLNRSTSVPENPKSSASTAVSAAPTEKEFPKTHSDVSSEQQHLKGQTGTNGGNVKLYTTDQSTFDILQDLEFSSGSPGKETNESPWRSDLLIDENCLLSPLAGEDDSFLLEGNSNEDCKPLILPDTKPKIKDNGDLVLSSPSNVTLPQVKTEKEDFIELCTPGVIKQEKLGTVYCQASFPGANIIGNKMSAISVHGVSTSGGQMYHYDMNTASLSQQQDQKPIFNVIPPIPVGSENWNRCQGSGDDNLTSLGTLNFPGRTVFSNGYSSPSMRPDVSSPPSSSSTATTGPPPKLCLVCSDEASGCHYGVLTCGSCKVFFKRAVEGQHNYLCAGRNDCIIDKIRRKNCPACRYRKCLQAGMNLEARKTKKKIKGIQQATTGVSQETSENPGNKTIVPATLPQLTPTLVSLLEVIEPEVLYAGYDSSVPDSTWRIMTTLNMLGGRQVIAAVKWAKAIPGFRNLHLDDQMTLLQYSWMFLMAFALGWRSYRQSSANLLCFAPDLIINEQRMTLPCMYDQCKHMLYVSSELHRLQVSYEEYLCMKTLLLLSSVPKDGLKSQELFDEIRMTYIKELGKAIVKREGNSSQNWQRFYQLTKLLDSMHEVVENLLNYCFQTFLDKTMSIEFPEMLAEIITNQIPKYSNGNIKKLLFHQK", "assay": "Antagonist activity at GR (unknown origin) by transcriptional reporter assay"}, "Cytochrome P450 2C19": {"molecular_target": "Cytochrome P450 2C19 (Homo sapiens, UniProt P33261)", "sequence (P33261 whole entry)": "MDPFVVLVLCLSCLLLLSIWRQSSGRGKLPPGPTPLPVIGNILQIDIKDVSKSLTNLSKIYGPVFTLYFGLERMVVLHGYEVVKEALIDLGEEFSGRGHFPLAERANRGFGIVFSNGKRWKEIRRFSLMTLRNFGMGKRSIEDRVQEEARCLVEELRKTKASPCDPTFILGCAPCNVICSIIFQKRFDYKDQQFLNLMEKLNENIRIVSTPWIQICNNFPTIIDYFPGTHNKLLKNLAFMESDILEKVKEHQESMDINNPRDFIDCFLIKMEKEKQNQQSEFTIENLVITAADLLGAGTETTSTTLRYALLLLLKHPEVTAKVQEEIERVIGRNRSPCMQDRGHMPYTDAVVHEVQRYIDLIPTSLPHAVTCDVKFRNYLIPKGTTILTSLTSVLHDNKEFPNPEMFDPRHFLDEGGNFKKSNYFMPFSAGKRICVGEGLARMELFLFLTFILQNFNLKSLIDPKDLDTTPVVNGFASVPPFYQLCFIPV", "assay": "Competitive inhibition of CYP2C19 (unknown origin)", "assay_type": "ADME"}, "Cytochrome P450 2C9": {"molecular_target": "Cytochrome P450 2C9 (Homo sapiens, UniProt P11712)", "sequence (P11712 whole entry)": "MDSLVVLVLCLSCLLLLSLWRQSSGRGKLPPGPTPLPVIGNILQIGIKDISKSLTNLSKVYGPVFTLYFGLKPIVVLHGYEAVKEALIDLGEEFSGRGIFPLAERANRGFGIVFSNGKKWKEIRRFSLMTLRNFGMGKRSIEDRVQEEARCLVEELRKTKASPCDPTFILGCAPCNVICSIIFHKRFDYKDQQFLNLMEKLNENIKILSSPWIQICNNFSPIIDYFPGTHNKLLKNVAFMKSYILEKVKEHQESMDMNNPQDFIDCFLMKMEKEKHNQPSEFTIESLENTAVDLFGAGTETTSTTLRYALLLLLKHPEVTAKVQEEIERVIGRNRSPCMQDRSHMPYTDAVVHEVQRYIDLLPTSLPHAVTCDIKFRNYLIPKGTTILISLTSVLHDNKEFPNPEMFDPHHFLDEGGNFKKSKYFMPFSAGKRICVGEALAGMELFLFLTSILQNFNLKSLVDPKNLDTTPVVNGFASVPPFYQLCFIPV", "assay": "Inhibition of CYP2C9 (unknown origin)", "assay_type": "ADME"}, "[7]": {"assay": "Genotoxicity in Salmonella typhimurium TA98 by Ames test", "assay_type": "toxicity", "settings": "salmonella enterica subsp. enterica serovar […]"}}, "note": "The source made the active and inactive calls. No cut-off for these calls is given here.", "data": [{"smiles": "CC1=C(c2cccc(O)c2)[C@H](c2ccc(OCCN3CC(CF)C3)cc2)Oc2ccc(O)cc21", "values": [{"measurement": "AUC at 24 h", "setting": "[1]", "value": 6900, "unit": "ng·h/mL"}, {"measurement": "fCmax", "setting": "[2]", "value": 0.018, "unit": "µg/mL"}, {"measurement": "Activity", "setting": "MCF7", "value": "Active"}, {"measurement": "Fu", "setting": "[3]", "value": 1.9, "unit": "%"}, {"measurement": "Activity", "setting": "Rattus norvegicus", "value": "Active"}, {"measurement": "AUC at 72 h", "setting": "[4]", "value": 160, "unit": "ng·h/mL"}, {"measurement": "Activity", "setting": "[5]", "value": "inactive"}, {"measurement": "inhibition", "setting": "[6]", "value": "inactive"}, {"measurement": "IC50", "setting": "Cytochrome P450 2C19", "value": "> 10", "unit": "µM"}, {"measurement": "IC50", "setting": "Cytochrome P450 2C9", "value": 3.2, "unit": "µM"}, {"measurement": "Activity", "setting": "[7]", "value": "Non-Toxic"}]}]}
